Data from ChEMBL document CHEMBL1157364, “Rapamycin reduces CCR5 density levels on CD4 T cells, and this effect results in potentiation of enfuvirtide (T-20) against R5 strains of human immunodeficiency virus type 1 in vitro” (Antimicrob Agents Chemother, 2007).
Active and inactive are the calls of the source. The calls are words filed in the database; no cut-off is given here.

Tests used:
[1] = tested on: Human immunodeficiency virus 1; experiment: Antiviral activity against HIV1 ADA in human PBMC assessed as reduction of p24 antigen levels; format: functional, organism-based; settings: Human immunodeficiency virus 1, ADA
How it was run: (§1)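 PBMCs cultured 6 days with IL-2 (100 U/ml) plus RAPA, then exposed 2 h to HIV-1 ADA (R5) or IIIb (X4) at MOI 0.001, washed three times with PBS, and kept in IL-2 medium with drugs. p24 in supernatant by ELISA on day 4 after infection. Means ± SD of independent experiments.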

[2] = tested on: Human immunodeficiency virus 1; experiment: Antiviral activity against HIV1 R5 in human PBMC assessed as fractional inhibition of viral replication; format: functional, organism-based; settings: Human immunodeficiency virus 1, R5
How it was run: (§2)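 Fixed-ratio combination in PBMC p24 infectivity assays (RAPA pretreatment, MOI 0.001, p24 ELISA day 4). Each drug tested alone in twofold dilutions, RAPA 0.125–2 nM and T-20 2.5–40 nM, and in a 1/20 RAPA/T-20 molar ratio. Median-effect (Chou) analysis gave Dm, m, r, combination index and dose reduction index.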

[3] = tested on: Human immunodeficiency virus 1; experiment: Antiviral activity against HIV1 R5 in human PBMC assessed as fractional inhibition of viral replication at 20 nM; format: functional; how it was run: as §2
[4] = tested on: Human immunodeficiency virus 1; experiment: Antiviral activity against HIV1 R5 in human PBMC assessed as fractional inhibition of viral replication at 10 nM; format: functional; how it was run: as §2
[5] = tested on: Human immunodeficiency virus 1; experiment: Antiviral activity against HIV1 R5 in human PBMC assessed as fractional inhibition of viral replication at 5 nM; format: functional; how it was run: as §2
[6] = tested on: Human immunodeficiency virus 1; experiment: Antiviral activity against HIV1 R5 in human PBMC assessed as fractional inhibition of viral replication at 2.5 nM; format: functional; how it was run: as §2
[7] = tested on: Human immunodeficiency virus 1; experiment: Antiviral activity against HIV1 X4 in human PBMC assessed as reduction of p24 antigen levels; format: functional, organism-based; settings: Human immunodeficiency virus 1, X4; how it was run: as §1
[8] = tested on: Human immunodeficiency virus 1; experiment: Antiviral activity against HIV1 R5 in human PBMC assessed as fractional inhibition of viral replication at 40 nM; format: functional; how it was run: as §2
[9] = tested on: Human immunodeficiency virus 1; experiment: Antiviral activity against HIV1 R5 in human PBMC assessed as fractional inhibition of viral replication at 1 nM; format: functional; how it was run: as §2
[10] = tested on: Human immunodeficiency virus 1; experiment: Antiviral activity against HIV1 ADA in human PBMC assessed as reduction of p24 antigen levels after 4 days of infection; format: functional, organism-based; how it was run: as §1
PBMC [11] = experiment: Reduction of CCR5 density on human sPBMC at 0.1 to 1 nM after 6 days by quantitative fluorescence-activated cell sorting; format: functional, cell-based
How it was run: (§3)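 PBMCs cultured 6 days with IL-2 and RAPA. Blocked 30 min at room temperature (PBS with 2% human serum, 5% horse serum, 0.1% azide), then stained 30 min with PE antibodies. Surface molecules per cell from FL-2 by Quantibrite-PE bead regression, PE/antibody ratio 1:1. Means ± SD from seven donors; Student's t test versus untreated.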

[12] = tested on: Human immunodeficiency virus 1; experiment: Antiviral activity against HIV1 R5 in human PBMC assessed as fractional inhibition of viral replication at 0.125 nM; format: functional; how it was run: as §2
[13] = tested on: Human immunodeficiency virus 1; experiment: Antiviral activity against HIV1 R5 in human PBMC assessed as fractional inhibition of viral replication at 0.5 nM; format: functional; how it was run: as §2
[14] = tested on: Human immunodeficiency virus 1; experiment: Antiviral activity against HIV1 R5 in human PBMC assessed as fractional inhibition of viral replication at 2 nM; format: functional; how it was run: as §2
PBMC [15] = experiment: Reduction of CXCR4 density on human PBMC at 0.1 to 1 nM after 6 days by quantitative fluorescence-activated cell sorting; format: functional, cell-based; how it was run: as §3
PBMC [16] = experiment: Effect on cell viability of human PBMC at 0.03 to 1 nM after 14 days by trypan blue staining; format: cell-based; settings: 336 h, 0.001 µM
How it was run: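 PBMCs cultured with IL-2 and RAPA for 14 days; viability by trypan blue staining. Means ± SD from seven donors.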

[17] = tested on: Human immunodeficiency virus 1; experiment: Antiviral activity against HIV1 R5 assessed as inhibition of cell-cell fusion between R5-envelope expressing HEK293T cells and CD8 depleted human PBMCs pretreated for 6 days; format: functional, organism-based; settings: Human immunodeficiency virus 1, R5, HEK-293T
How it was run: (§4)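 Target cells were CD8-depleted PBMCs pretreated 6 days with RAPA and labeled with calcein-AM. Effectors were 293T cells transfected with JRFL (R5) or HXB2 (X4) Env plus Rev, loaded with CMTMR on day 2. Cells cocultured 1:3 ± T-20 for 2.5 h at 37°C in HEPES-DMEM pH 7.2 with BSA 1 mg/ml. Double-positive cells scored by microscopy, ≥100 cells, normalized to no-T-20 fusion. EC50 from F = 100/(1 + Ci/EC50).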

PBMC [18] = experiment: Effect on cell viability of human PBMC pretreated for 14 days by trypan blue staining; settings: 336 h
[19] = tested on: Human immunodeficiency virus 1; experiment: Antiviral activity against HIV1 X4 assessed as inhibition of cell-cell fusion between X4-envelope expressing HEK293T cells and CD8 depleted human PBMCs pretreated for 6 days; format: functional, organism-based; settings: Human immunodeficiency virus 1, X4, HEK-293T; how it was run: as §4
[20] = tested on: Human immunodeficiency virus 1; experiment: Antiviral activity against HIV1 R5 in human PBMC assessed as fractional inhibition of viral replication at 0.250 nM; format: functional; how it was run: as §2
PBMC [21] = experiment: Reduction of CD4 density on human PBMC at 1 nM after 6 days by quantitative fluorescence-activated cell sorting; format: functional; parameters: scale not given: the % may be the effect or the level left; how it was run: as §3

Molecule: enfuvirtide
- EC50 [1]: 10 nM
- EC50 [2]: 12.9 nM
- Activity [3]: 0.57
- Activity [4]: 0.5
- Activity [5]: 0.24
- Activity [6]: 0.23
- EC50 [7]: 2.5 nM
- Activity [8]: 0.73

Molecule: CO[C@H]1C[C@@H]2CC[C@@H](C)[C@@](O)(O2)C(=O)C(=O)N2CCCC[C@H]2C(=O)O[C@H]([C@H](C)C[C@@H]2CC[C@@H](O)[C@H](OC)C2)CC(=O)[C@H](C)/C=C(\C)[C@@H](O)[C@@H](OC)C(=O)[C@H](C)C[C@H](C)/C=C/C=C/C=C/1C [SIROLIMUS]
- Activity [9]: 0.85
- Activity [10]: Active
- EC50 [1]: 0.15 nM
- Activity (PBMC [11]): Active
- EC50 [2]: 0.18 nM
- Activity [12]: 0.34
- Activity [13]: 0.78
- Activity [14]: 0.92
- Activity (PBMC [15]): inactive
- Activity (PBMC [16]): Non-toxic
- EC50 [17]: 0.1 nM
- Activity (PBMC [18]): Non-toxic
- EC50 [19]: 1.3 nM
- Activity [20]: 0.66
- Activity (PBMC [21]): 15%
